Experimental data gathered from unrelated publications.
Each line is one published result; the experiments were not run side by side.
Target: Casein kinase I isoform gamma-1 (CSNK1G1, Homo sapiens, UniProt Q9HCP0)

`C[C@H](c1cccc(C#N)c1)n1cc(Cl)cc(C(N)=O)c1=N` gave a remaining binding of 96% (cell-free assay, competition with immobilised ligand; 1 µM).
With `COc1cc2ncnc(Nc3ccc(Oc4ccccc4)cc3C)c2cc1OC` the inhibition was 8% (enzyme activity, inhibitor; 1 µM).
The inhibition of `Cc1ccc(Nc2nccc(N(C)c3ccc4c(C)n(C)nc4c3)n2)cc1S(N)(=O)=O` is reported as -27% (enzyme activity, inhibitor; 0.3 µM).
`CS(=O)(=O)N1CCCC(NC(=O)[C@H](CCC2CCCCC2)NC(=O)c2ccc(CNc3ncnc4c3nnn4-c3ccccc3)cc2)C1` (some centres unmarked) gave a remaining binding of 100% (cell-free assay, competition with immobilised ligand; 0.1 µM).
With `CNC(=O)c1cc(Oc2ccc(NC(=O)Nc3ccc(Cl)c(C(F)(F)F)c3)cc2)ccn1` the inhibition was -13% (enzyme activity, inhibitor; 10 µM).
`CC(C)(O)[C@H]1CC[C@H](Nc2ccc3ncc(-c4cccc(C(F)(F)F)c4)n3n2)CC1` has a remaining activity of 93% (enzyme activity, inhibitor; 1 µM).
With `CCC(=O)N[C@@H]1CC[C@H](C(=O)N(C)c2ccc(-c3nc4ccccc4o3)cc2)C1` the remaining binding was 100% (cell-free assay, competition with immobilised ligand; 1 µM).
`COc1cc2c(Nc3ccc(Br)cc3F)ncnc2cc1OCC1CCN(C)CC1` has a remaining signal of 100% (cell-free assay; 0.5 µM).
The remaining binding of `COc1ccc2cc(OCC3(C(=O)O)CN(C(=O)c4ccc(F)cc4)C3)ccc2c1` is reported as 94% (cell-free assay, competition with immobilised ligand; 1 µM).
`Nc1ncnc2occ(-c3ccc(NC(=O)Nc4cc(C(F)(F)F)ccc4F)cc3)c12` gave a remaining signal of 18% (cell-free assay, inhibitor; 20 µM).
For `C=CC(=O)Nc1cc(Nc2nccc(Nc3cc(Cl)c(F)cc3C(C)(C)O)n2)c(OC)cc1N1CC[C@@H](N(C)C)C1`, the inhibition was 15% (enzyme activity, inhibitor; 1 µM).
`c1cnn2ncc(-c3ccnc(N4CCC45COC5)n3)c2c1` has a remaining binding of 84% (binding; 1 µM).
With `Cc1sc(C(=O)NC2COC2)cc1-n1cc(NC(=O)Nc2c(F)cccc2Cl)cn1` the remaining activity was 101% (enzyme activity, inhibitor; 10 µM).
With `O=C1NC(=O)c2cc(Nc3ccc(F)cc3)c(Nc3ccc(F)cc3)cc21` the remaining signal was 96.3% (cell-free assay; 0.5 µM).
With `Cc1ccc(C(=O)Nc2ccc(CN3CCN(C)CC3)c(C(F)(F)F)c2)cc1C#Cc1cnc2cccnn12` the remaining activity was 89% (enzyme activity, inhibitor; 23.5 nM).
`COc1cc2ncnc(Nc3ccc(F)c(Cl)c3)c2cc1OCCCN1CCOCC1` gave a remaining signal of 99.5% (cell-free assay; 0.5 µM).
`O=C(O)[C@H]1[C@H](Cn2nnc3ccccc3c2=O)CC[C@@H]1C(=O)c1ccc(OCCC2CCOCC2)cc1` gave a remaining binding of 94% (cell-free assay, competition with immobilised ligand; 1 µM).
With `Cc1cc(NC(=O)c2cccc3cc(-c4cccc5[nH]nc(N)c45)ccc23)ccc1F` the activity vs control was 90% (enzyme activity, inhibitor; 0.1 µM).
The remaining binding of `CC(C)(O)c1cncc(-c2nc3ccc(F)cc3n2C2CC2)c1` is reported as 100% (cell-free assay, competition with immobilised ligand; 1 µM).
The remaining activity of `CC(C)(C)c1nc(-c2cccc(NS(=O)(=O)c3c(F)cccc3F)c2F)c(-c2ccnc(N)n2)s1` is reported as 96% (enzyme activity, inhibitor, radiometric; 1 µM).
